In publication PMC3077087 (Cancer research, 2011):

Tests used:
[1] = system: mTORC1 and mTORC2 signaling; assay: In vitro mTORC1/mTORC2 signaling; type: cell-based; conditions: for Akt phosphorylation at mTORC2-specific Ser473 site: Supplemental Figure 1A
RIP-Tag2 tumors [2] = assay: RIP-Tag2 tumor vascularity; type: in vivo, mice
Summary of the method: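 RIP-Tag2 mice, 9–10 weeks old, dosed up to 7 days. Vehicle (Labrafil or water); test compound 75 mg/kg BID by gavage; OSI-930 200 mg/kg QD by gavage; rapamycin 20 mg/kg QD ip. Perfusion-fixed, 60–80 µm sections stained for CD31 and basement membrane. Area density at threshold 30–50; empty sleeves scored. SEM of 3–8 mice per group; ANOVA/Fisher PLSD.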

GEO colorectal xenograft [3] = assay: GEO xenograft pharmacodynamics; type: in vivo, mice; conditions: GEO xenografts, 12 days
Summary of the method: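 GEO cells implanted s.c. in right flank of nu/nu CD-1 mice and dosed for 12 days. Tumors collected 2, 8 and 24 h post-dose and snap frozen. Phospho- and total 4E-BP1 (37/46), Akt (473), S6 (235/236) quantified by Western blot; n=2.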

RIP-Tag2 tumors [4] = assay: VEGF in RIP-Tag2 tumor lysates, multiplex antibody array; type: in vivo, mice; conditions: for VEGF-B expression: data not shown
Summary of the method: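 Tumors from RIP-Tag2 mice given vehicle, test compound or rapamycin. Tumor lysates run on mouse angiogenesis antibody arrays per manufacturer's directions. VEGF signal read as pixel density. SEM of 3–8 mice per group; ANOVA with Fisher PLSD.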

[5] = system: RIP-Tag2 pancreatic neuroendocrine tumors; assay: Signaling, proliferation and apoptosis in RIP-Tag2 tumors, single agents; type: in vivo, mice; conditions: for Akt and 4E-BP1 phosphorylation: 7-day treatment
Summary of the method: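 RIP-Tag2 mice (9–10 weeks) treated 7 days: test compound 75 mg/kg BID gavage, rapamycin 20 mg/kg QD ip, or vehicle. Perfusion-fixed tumor sections (60–80 µm) immunostained for phospho-S6K, phospho-Akt and phospho-4E-BP1 with CD31, plus phospho-histone H3 and activated caspase-3. Examined by fluorescence/confocal microscopy and quantified. SEM of 3–8 mice per group; ANOVA with Fisher PLSD.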

RIP-Tag2 tumors [6] = assay: Intratumoral hemorrhage; type: in vivo, mice; conditions: 4 days after cessation of OSI-930
Summary of the method: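 Regrowth design in 10-week-old RIP-Tag2 mice: OSI-930 for 7 days, then vehicle, test compound or rapamycin for 4 days; vehicle-only arm runs 11 days. Perfusion-fixed tumors cut at 60–80 µm. Erythrocytes immunostained; area density from fluorescence images at empirical threshold 30–50. Values are SEM of 3–8 mice per group; ANOVA with Fisher PLSD.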

RIP-Tag2 tumors [7] = assay: Vascular regrowth after cessation of OSI-930 in RIP-Tag2 tumors; type: in vivo, mice
mTOR = mTOR (Homo sapiens, UniProt P42345); assay: Panel of 98 purified protein kinases: mTOR; type: biochemical; conditions: 98 purified protein kinases panel
PIP5Kγ = PIP5Kγ (Homo sapiens, UniProt O60331); assay: Panel of 98 purified protein kinases: PIP5Kγ; type: biochemical; conditions: 98 purified protein kinases panel, data not shown
PI3Kδ = PI3Kδ (Homo sapiens, UniProt O00329); assay: Panel of 98 purified protein kinases: PI3Kδ; type: biochemical; conditions: 98 purified protein kinases panel, data not shown
PI3Kδ, sequence (O00329 whole entry, species assumed): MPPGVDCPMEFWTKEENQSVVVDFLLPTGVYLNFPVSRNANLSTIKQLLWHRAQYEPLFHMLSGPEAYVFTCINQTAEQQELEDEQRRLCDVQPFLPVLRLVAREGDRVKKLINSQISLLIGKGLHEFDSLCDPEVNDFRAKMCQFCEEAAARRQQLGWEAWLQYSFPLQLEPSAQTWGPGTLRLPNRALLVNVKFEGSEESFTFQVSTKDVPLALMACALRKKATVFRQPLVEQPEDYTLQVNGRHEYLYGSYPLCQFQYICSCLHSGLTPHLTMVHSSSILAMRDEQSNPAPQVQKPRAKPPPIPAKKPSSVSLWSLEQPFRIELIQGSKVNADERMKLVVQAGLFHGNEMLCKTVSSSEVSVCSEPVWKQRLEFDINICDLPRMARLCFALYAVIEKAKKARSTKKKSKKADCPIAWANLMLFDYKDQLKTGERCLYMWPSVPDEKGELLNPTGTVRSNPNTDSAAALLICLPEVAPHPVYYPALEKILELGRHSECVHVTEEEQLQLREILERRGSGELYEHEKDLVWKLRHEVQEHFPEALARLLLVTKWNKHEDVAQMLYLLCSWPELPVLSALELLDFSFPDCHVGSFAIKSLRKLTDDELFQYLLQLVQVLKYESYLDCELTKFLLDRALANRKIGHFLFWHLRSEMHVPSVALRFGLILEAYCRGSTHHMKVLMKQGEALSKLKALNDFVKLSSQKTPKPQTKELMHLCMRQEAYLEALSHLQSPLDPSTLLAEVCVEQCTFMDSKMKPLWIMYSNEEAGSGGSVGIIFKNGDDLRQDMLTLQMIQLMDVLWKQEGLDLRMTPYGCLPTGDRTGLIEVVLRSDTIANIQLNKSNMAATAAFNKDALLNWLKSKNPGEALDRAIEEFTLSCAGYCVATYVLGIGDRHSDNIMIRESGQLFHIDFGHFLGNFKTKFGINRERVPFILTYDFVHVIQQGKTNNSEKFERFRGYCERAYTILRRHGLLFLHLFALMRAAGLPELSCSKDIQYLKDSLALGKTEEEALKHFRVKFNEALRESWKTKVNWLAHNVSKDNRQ
PI3Kδ, sequence (P27986 whole entry partner, species assumed): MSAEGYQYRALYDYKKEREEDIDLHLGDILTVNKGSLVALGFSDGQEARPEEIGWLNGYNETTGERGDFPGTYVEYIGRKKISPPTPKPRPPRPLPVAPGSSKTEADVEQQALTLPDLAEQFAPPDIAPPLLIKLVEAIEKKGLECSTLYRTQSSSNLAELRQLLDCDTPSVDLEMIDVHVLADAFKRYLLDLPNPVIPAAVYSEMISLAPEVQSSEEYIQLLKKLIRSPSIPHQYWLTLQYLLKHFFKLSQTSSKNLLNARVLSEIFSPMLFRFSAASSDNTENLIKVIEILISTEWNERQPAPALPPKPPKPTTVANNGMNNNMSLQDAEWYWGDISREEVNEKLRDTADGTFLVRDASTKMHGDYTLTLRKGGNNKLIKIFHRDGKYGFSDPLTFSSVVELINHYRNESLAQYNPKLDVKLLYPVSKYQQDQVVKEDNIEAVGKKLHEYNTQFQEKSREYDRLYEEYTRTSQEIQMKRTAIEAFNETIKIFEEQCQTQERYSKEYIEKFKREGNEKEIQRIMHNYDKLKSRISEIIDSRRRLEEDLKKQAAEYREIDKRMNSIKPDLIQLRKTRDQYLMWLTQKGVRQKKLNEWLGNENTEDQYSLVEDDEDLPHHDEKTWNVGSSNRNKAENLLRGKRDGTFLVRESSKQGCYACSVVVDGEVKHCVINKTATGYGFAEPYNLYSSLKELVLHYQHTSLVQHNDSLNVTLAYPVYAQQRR

PDK1 = target: T1, PDK1 (Homo sapiens, UniProt O15530); assay: Activity against PDK1; type: biochemical
T1 sequence (O15530 1-556): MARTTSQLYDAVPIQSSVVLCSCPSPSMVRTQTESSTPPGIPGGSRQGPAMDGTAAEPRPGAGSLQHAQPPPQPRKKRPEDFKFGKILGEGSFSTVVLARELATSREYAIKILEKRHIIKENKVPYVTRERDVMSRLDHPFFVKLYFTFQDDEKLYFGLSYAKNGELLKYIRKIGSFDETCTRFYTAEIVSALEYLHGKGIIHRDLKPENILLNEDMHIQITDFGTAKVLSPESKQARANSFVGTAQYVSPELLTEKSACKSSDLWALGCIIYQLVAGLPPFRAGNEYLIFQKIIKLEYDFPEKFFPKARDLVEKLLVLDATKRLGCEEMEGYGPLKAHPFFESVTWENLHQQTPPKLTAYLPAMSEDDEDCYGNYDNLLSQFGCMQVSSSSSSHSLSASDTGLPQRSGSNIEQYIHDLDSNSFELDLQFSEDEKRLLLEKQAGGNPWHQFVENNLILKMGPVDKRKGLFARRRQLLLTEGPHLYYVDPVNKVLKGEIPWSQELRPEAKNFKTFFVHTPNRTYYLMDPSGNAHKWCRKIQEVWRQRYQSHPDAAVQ

GEO colorectal xenograft [8] = assay: GEO xenograft tumor growth; type: in vivo, mice; conditions: GEO xenografts, compared with rapamycin
PI3Kγ = PI3Kγ (Homo sapiens, UniProt P48736); assay: Panel of 98 purified protein kinases: PI3Kγ; type: biochemical; conditions: 98 purified protein kinases panel, data not shown
PI3Kγ, sequence (P48736 whole entry, species assumed): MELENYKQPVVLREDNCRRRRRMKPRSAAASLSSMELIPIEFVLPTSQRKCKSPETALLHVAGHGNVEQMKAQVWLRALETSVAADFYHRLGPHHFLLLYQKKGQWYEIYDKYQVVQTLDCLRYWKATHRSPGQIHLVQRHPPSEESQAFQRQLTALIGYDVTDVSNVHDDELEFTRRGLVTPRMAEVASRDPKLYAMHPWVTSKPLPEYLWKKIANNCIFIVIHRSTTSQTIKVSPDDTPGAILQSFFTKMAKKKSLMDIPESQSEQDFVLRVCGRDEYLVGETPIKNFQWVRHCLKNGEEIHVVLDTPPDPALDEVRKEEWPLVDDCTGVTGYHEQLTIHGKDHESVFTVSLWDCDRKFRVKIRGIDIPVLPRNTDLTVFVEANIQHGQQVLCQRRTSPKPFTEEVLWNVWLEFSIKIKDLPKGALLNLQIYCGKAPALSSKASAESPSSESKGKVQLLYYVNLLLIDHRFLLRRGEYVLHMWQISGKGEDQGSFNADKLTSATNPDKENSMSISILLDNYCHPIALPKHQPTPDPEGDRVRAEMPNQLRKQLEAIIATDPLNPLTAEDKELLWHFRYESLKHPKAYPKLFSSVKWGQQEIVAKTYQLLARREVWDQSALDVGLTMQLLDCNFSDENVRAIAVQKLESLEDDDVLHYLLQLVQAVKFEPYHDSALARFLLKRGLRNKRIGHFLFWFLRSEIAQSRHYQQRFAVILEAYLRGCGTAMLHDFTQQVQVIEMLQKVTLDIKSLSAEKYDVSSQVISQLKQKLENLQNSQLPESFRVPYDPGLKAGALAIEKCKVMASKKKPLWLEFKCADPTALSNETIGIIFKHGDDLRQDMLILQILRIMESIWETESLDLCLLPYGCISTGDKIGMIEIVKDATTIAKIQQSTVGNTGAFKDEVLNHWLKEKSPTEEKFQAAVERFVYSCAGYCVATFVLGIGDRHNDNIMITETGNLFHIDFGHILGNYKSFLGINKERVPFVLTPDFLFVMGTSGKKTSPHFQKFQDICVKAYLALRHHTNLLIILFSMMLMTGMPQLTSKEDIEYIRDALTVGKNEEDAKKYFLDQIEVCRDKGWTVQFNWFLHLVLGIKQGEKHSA

RET = RET (Homo sapiens, UniProt P07949); assay: Panel of 98 purified protein kinases: RET; type: biochemical; conditions: 98 purified protein kinases panel, data not shown
RET, sequence (P07949 29-1114, species assumed): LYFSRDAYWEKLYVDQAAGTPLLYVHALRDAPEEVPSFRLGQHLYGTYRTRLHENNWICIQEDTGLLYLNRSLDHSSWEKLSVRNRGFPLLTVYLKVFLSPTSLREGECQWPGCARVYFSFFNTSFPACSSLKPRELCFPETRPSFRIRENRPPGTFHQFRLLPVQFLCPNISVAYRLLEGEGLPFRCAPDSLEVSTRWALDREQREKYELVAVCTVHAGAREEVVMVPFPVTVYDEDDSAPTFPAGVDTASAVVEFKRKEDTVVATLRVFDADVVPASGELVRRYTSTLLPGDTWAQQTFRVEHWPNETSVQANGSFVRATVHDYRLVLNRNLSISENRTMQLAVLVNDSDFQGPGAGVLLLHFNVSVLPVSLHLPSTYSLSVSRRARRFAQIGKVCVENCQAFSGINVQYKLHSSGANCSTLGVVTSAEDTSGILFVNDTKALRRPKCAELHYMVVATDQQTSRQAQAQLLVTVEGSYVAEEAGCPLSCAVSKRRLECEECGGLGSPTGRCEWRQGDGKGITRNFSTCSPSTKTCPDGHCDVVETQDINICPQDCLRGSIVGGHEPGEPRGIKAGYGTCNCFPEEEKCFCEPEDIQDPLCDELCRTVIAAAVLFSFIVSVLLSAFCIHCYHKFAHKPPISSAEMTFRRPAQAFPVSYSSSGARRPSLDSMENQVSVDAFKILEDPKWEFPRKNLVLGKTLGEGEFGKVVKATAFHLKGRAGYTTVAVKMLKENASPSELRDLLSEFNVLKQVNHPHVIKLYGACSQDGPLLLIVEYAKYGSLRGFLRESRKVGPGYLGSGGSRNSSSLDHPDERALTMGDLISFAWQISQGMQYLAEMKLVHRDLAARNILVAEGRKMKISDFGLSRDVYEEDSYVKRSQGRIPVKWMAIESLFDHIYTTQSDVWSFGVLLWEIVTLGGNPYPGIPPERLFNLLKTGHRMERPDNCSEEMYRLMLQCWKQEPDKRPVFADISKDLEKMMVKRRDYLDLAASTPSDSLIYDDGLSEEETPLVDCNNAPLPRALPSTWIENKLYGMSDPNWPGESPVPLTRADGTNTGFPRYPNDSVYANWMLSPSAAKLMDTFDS

MEK2 = MEK2 (Homo sapiens, UniProt P36507); assay: Panel of 98 purified protein kinases: MEK2; type: biochemical; conditions: 98 purified protein kinases panel, data not shown
MEK2, sequence (P36507 whole entry, species assumed): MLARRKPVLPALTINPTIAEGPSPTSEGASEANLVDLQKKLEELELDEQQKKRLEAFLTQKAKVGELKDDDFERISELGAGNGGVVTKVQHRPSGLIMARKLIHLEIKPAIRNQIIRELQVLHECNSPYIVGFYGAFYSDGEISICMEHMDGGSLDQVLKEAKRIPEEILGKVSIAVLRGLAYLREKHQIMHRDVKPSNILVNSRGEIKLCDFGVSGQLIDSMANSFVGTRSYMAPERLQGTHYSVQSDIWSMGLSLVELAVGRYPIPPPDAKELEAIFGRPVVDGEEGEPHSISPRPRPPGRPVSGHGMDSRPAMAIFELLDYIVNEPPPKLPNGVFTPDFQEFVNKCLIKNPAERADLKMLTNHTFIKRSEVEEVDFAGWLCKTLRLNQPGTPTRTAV

JNK3 = JNK3 (Homo sapiens, UniProt P53779); assay: Panel of 98 purified protein kinases: JNK3; type: biochemical; conditions: 98 purified protein kinases panel, data not shown
JNK3, sequence (P53779 whole entry, species assumed): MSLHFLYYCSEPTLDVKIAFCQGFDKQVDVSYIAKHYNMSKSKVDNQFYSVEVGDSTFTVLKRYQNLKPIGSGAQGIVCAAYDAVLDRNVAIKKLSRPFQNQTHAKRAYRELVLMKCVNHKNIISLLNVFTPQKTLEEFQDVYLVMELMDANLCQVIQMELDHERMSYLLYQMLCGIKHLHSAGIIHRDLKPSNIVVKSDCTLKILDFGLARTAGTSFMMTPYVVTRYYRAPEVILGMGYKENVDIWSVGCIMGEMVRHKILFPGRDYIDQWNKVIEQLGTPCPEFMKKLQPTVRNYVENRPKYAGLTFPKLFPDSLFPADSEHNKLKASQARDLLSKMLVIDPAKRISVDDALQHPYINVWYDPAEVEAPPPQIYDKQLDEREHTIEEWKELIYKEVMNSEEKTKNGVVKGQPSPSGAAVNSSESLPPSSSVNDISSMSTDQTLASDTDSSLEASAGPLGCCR

Row | inhibition of mTOR (mTOR) | inhibition of PI3Kδ (PI3Kδ) | activity against PDK1 (PDK1) | inhibition of PI3Kγ (PI3Kγ) | inhibition of RET (RET) | SMILES | 4E-BP1 phosphorylation at Ser37/46 [1] | Akt phosphorylation at mTORC2-specific Ser473 site [1] | empty basement membrane sleeves (vessel regression) (RIP-Tag2 tumors [2]; RIP-Tag2, 7 days) | VEGF-B expression (RIP-Tag2 tumors [4]) | Akt and 4E-BP1 phosphorylation [5] | tumor growth (GEO colorectal xenograft [8]) | other results
1 |  |  |  |  |  | CO[C@H]1C[C@@H]2CC[C@@H](C)[C@@](O)(O2)C(=O)C(=O)N2CCCC[C@H]2C(=O)O[C@H]([C@H](C)C[C@@H]2CC[C@@H](O)[C@H](OC)C2)CC(=O)[C@H](C)/C=C(\C)[C@@H](O)[C@@H](OC)C(=O)[C@H](C)C[C@H](C)/C=C/C=C/C=C/1C [rapamycin, reference compound] | failed to inhibit | failed to inhibit | not apparent | unchanged | not observed |  | S6Kinase and its substrate S6 [1]: inhibited; reduction of tumor vascularity (CD31) compared to baseline (RIP-Tag2 tumors [2]; RIP-Tag2, 7 days): not significantly reduced; phospho-S6 and phospho-4E-BP1 (GEO colorectal xenograft [3]; 20 mg/kg): inhibited; reduction of VEGF-A (densitometric analysis) (RIP-Tag2 tumors [4]): no significant reduction; phopsho-S6K relative to control [5]: inhibited
2 |  |  |  |  |  | O=C(Nc1ccc(OC(F)(F)F)cc1)c1sccc1NCc1ccnc2ccccc12 [OSI-930] |  |  | numerous |  |  |  | TER-119 levels, difference from baseline (RIP-Tag2 tumors [6]): ≤ 28%; decrease in vessel density (RIP-Tag2 tumors [7]; OSI-930 7 days, then vehicle 4 days after cessation): 18%; reduction of tumor vascularity (RIP-Tag2 tumors [7]; regrowth study, OSI-930 for 7 days): 63%
3 | fully inhibited | greater than 90% | inactive | greater than 90% | greater than 90% | COc1cccc2cc(-c3nc([C@H]4CC[C@H](C(=O)O)CC4)n4ncnc(N)c34)[nH]c12 [OSI-027] | inhibited | dose-dependently attenuated |  |  |  | slowed tumor growth more than did rapamycin | inhibition of PIP5Kγ (PIP5Kγ): significantly inhibited; 4E-BP1, Akt, and S6 phosphorylation (GEO colorectal xenograft [3]; 65 mg/kg, after 2 hours): decreased
4 | fully inhibited | greater than 90% | inactive | greater than 90% | greater than 90% | Nc1nccn2c1c(-c1cc3cccc(Cl)c3[nH]1)nc2[C@H]1CC[C@H](C(=O)O)CC1 [OXA-01] | inhibited | dose-dependently attenuated | not apparent | unchanged | decreased | slowed tumor growth more than did rapamycin | reduction of tumor vascularity (CD31) (RIP-Tag2 tumors [2]; RIP-Tag2, at 1, 2, or 4 days): not detectably reduced; decrease in tumor vessel regrowth (RIP-Tag2 tumors [7]; named drug for 1 day after withdrawal of OSI-930, data not shown): no significant decrease; inhibition of MEK2 (MEK2): inhibited; apoptosis measured by activated-caspase-3 ([5]; 7 days): increased; cellular proliferation determined by phospho-histone H3 ([5]; 7 days): decreased; inhibition of JNK3 (JNK3): inhibited
